M5 PAM – potentiates acetylcholine response at human M5 receptor; 360,000 tested, 0.3% active; activation, % at 3 µM; P08912; AID 624038; CHO-K1 hM5, Fluo-8 calcium, ACh EC20 PAM; 0% = ACh EC20, 100% = ACh EC100;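 active = activation above the run cutoff, the mean activation of all test compounds plus 3 SD, cut at about 18% in these data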
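Assay system: CHO-K1 hM5 cells / Incubation: Fluo-8 loading 80 min at 37 °C plus 30 min room temperature / Technique: Fluo-8 calcium dye fluorescence, kinetic read / Repeats: single replicate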
CHRM4 agonist – agonists of human muscarinic M4 receptor (CHRM4) | CHO-K1 hM4/Gqi5, Fluo-8 calcium fluorescence; vehicle 0%, full acetylcholine response 100% | activation, % at 3 µM | AID 624127 | 360,000 tested, 0.14% active;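 active = activation above the run mean over all test wells plus 3 SD, cut at about 32% in these data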;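 also: peak over basal fluorescence ratio per well then scaled between controls; 0% = DMSO wells and 100% = acetylcholine at EC100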
Target sequence (P08173 whole entry, looked up): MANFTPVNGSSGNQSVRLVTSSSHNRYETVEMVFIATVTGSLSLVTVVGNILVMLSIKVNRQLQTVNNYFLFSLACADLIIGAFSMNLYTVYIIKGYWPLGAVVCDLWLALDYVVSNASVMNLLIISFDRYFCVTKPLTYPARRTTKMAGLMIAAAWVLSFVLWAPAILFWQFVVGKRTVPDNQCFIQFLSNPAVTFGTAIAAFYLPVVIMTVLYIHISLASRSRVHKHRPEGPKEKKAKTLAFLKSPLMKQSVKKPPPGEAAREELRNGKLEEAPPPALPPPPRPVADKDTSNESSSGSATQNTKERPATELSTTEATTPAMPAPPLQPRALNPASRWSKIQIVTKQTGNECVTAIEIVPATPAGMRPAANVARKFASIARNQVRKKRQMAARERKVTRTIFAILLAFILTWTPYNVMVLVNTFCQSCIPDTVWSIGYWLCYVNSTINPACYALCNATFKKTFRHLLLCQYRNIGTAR
M4 antag – antagonists of human muscarinic M4 receptor (CHRM4); CHO-hM4 cells, ACh EC80, Fluo-8 calcium fluorescence; inhibition, % at 3 µM; 360,000 tested, 0.73% active; AID 624125;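 active = inhibition above its plate's cutoff, the mean inhibition of sample wells plus 3 SD, cut at about 27% in these data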;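 also: 0% = acetylcholine EC80 with DMSO and 100% = DMSO without agonist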
M4 PAM – potentiates acetylcholine response at human M4 receptor; P08173; CHO-K1 hM4/Gqi5, Fluo-8 calcium fluorescence, ACh EC20; 0% = ACh EC20, 100% = maximal ACh; activation, % at 3 µM; 360,000 tested, 0.4% active; AID 624126;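 active = activation above its plate's cutoff, the mean activation of sample wells plus 3 SD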
M5 antag – CHRM5 antagonism in calcium assay. P08912. CHO-hM5 cells, Fluo-8 calcium fluorescence, ACh EC80. inhibition, % at 3 µM. 360,000 tested, 0.59% active. AID 624040;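 active = inhibition above a per-plate cutoff, the mean of that plate's test compounds plus 3 SD, cut at about 27% in these data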;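 also: 0% = acetylcholine EC80 with DMSO and 100% = DMSO without agonist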
M5 ag – agonists of human muscarinic M5 receptor (CHRM5); P08912; CHO-K1 hM5 cells, Fluo-8 calcium fluorescence; 0% DMSO wells, 100% maximal acetylcholine response; activation, % at 3 µM; 360,000 tested, 0.19% active; AID 624037;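 active = activation above the run's mean over test compounds plus 3 SD, cut at about 23% in these data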;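 also: signal is peak over basal fluorescence ratio across the kinetic read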
Numbers without * were called inactive. Only some compounds are listed: those with a hit (about 1.8% of all), similar ones and a draw of the others.

SMILES	M5 PAM	CHRM4 agonist	M4 antag	M4 PAM	M5 antag	M5 ag
CN(C)c1ccc(/C=C(\C#N)C(=O)c2ccccc2)cc1	-21	70*	37*	-23	40*	63*
CC(C)CC1C(=O)N(Cc2cn(CCC3OCCO3)nn2)CCS(=O)(=O)N1Cc1ccc(-c2ccncc2)cc1 (stereo unspecified)	-4	23	-28	-7	-1	3
O=C(c1ccc(N2C(=O)c3ccccc3C2=O)cc1)N1CCN(S(=O)(=O)c2ccccc2F)CC1	-2	6	6	-6	1	1
COc1ccc(C(C(=O)NC2CCCC2)N(C(=O)c2ccco2)c2cc3c(cc2C(C)=O)OCO3)cc1 (stereo unspecified)	0	1	-4	0	9	-2
CC12CCC(=O)C=C1CCC1C2C(O)CC2(C)C(c3csc(N)n3)CCC12 (stereo unspecified)	-12	12	5	-9	13	-1
Cc1cc(Cl)ccc1NC(=S)NCc1ccc(S(N)(=O)=O)cc1	-2	1	6	-5	1	-3
Cn1c(=O)c(NCCO)c2c3c(cccc31)C(=O)c1ccccc1-2	-8	39*	13	-9	13	32*
O=C(Nc1cccc([N+](=O)[O-])c1)NC1CCCCCCC1	-16	15	6	-13	29*	8
C#CCNC(=O)C[C@@H]1C[C@@]2(C(=O)OCC)CCC=C2N(Cc2ccco2)C1=O	3	1	-10	28*	1	1
O=C(NNc1ccccc1[N+](=O)[O-])Nc1ccc(Cl)c(Cl)c1	-18	15	15	-8	29*	12
CCOc1ccc(/C=N/OCC(=O)Nc2ccc3c(c2)OCO3)cc1	0	5	-8	0	3	1
Cn1c(=O)c(NCCc2ccccc2)c2c3c(cccc31)C(=O)c1ccccc1-2	-26	151*	76*	-23	74*	93*
Cc1ccc(-n2nnnc2CNC(=O)c2ccc3c(c2)OCO3)cc1C	-9	1	63*	-14	12	-10
CCN(CC(=O)Nc1c(F)cccc1F)C(=O)/C=C/c1ccc(OCC#N)c(OC)c1	1	2	-6	29*	-2	4
Cc1nnc2c(N(C)S(=O)(=O)c3ccccc3)nc3ccccc3n12	2	1	-9	2	-6	-1
O=c1cc(C(F)(F)F)nc(SC/C=C/c2ccccc2)[nH]1	-3	1	2	6	-1	3
O=C(CCNC(=O)C1CCN(S(=O)(=O)c2ccccc2)CC1)NCc1ccc(Cl)cc1Cl	-9	15	3	-5	19	-2
Cc1cccc(C)c1NC(=O)C(c1ccc(C(F)(F)F)cc1)n1c(=O)c(-c2ccccc2)nc2ccccc21 (stereo unspecified)	11	3	0	4	-9	-2
Cc1ccc(NCC(=O)Nc2ccc(F)c(Cl)c2)cc1S(=O)(=O)N1CCOCC1	-14	20	-11	-1	4	5
COc1ccc(-c2nn(Cc3ccccc3)cc2C(=O)N2CCN(c3ncccn3)CC2)cc1OC	6	3	-8	4	2	2
Cn1c(CNC2CCCCC2)c(C#N)c2ccccc21	-4	0	4	0	1	-1
O=C(O)CN1C(=O)NC2(CCOc3ccccc32)C1=O (stereo unspecified)	6	0	-1	-1	-1	-1
CCCC1(c2ccsc2)NC(=O)NC1=O (stereo unspecified)	14	0	-2	1	-1	3
N[C@@]12CCc3nonc3[C@]1(O)CC(c1ccccc1)=[N+]2[O-]	10	1	1	26*	0	1
Cc1c(NC(=O)COC(=O)c2ccc(O)cc2)c(=O)n(-c2ccccc2)n1C	3	0	1	-1	3	-1
SMILES	M5 PAM	CHRM4 agonist	M4 antag	M4 PAM	M5 antag	M5 ag
CC1(C)NC(=O)N(CC(=O)OCC(=O)c2ccc(F)cc2)C1=O	8	2	-8	11	-3	2
CN(Cc1ccccc1)C1CCN(Cc2ccccc2[N+](=O)[O-])CC1	-15	1	48*	-17	11	-21
CCN1CCN(C(=O)CN2C(=O)c3ccccc3S2(=O)=O)CC1	-1	1	2	2	4	1
O=C(O)c1cccc(-n2c(-c3cnccn3)n[nH]c2=S)c1	18*	1	-6	4	-7	3
CC(=O)OC1c2ccccc2C(=O)N1Cc1ccccc1Cl (stereo unspecified)	-10	0	34*	-11	6	-2
O=C1CC(c2ccccc2)Sc2ccccc2N1 (stereo unspecified)	7	0	2	-2	-6	0
O=C(NC(=S)NNC(=O)c1ccccc1O)c1ccccc1	-1	6	5	-2	11	1
NC(Cc1ccc(Cl)cc1)c1csc(Nc2ccc(-c3ccccc3)nn2)n1 (stereo unspecified)	4	38*	18	-1	8	7
COC(=O)CCCC1=CC2=CC(=O)C(C)(OC(=O)c3cccs3)C(=O)C2=CN1c1ccc(OC)cc1 (stereo unspecified)	8	1	27*	4	4	-1
CC(C)(C)C(=O)NC(=S)NNC(=O)c1ccc(-c2ccccc2)cc1	-39	141*	98*	-54	97*	101*
CN(C)c1cc2c(c(N(C)C)c1)C(=O)c1ccccc1C2=O	3	4	-12	20*	-11	-10
O=C(c1ccccc1)c1c2c(cc3sc4ccccc4[n+]13)-c1cccc3cccc-2c13	-5	33*	59*	-39	25	19
COc1ccccc1NC(=O)N(C)C[C@H]1Oc2ncc(C#CCN(C)C)cc2C(=O)N([C@H](C)CO)C[C@H]1C	7	1	-5	5	-4	0
c1ccc2c(c1)ncn2CCN1CCCCC1	20*	0	-11	0	-11	-6
CCCCn1c(N)c(N(CCOC)C(=O)c2cc3c(s2)CCCCC3)c(=O)[nH]c1=O	-6	1	-8	24*	10	-2
COC(=O)COc1ccc(S(=O)(=O)NCc2ccncc2)cc1	-17	18	6	-5	28*	7
CC(C)(C)n1nnnc1C(c1ccccc1)N1CCN(c2ncccc2C(F)(F)F)CC1 (stereo unspecified)	-6	10	-1	-9	2	1
O=C(CCSCc1ccccc1Cl)N1CCN(c2cccc(Cl)c2)CC1	0	0	-17	23*	-11	-1
